Measurements reported in ChEMBL document CHEMBL3856274, “Sydnone Cycloaddition Route to Pyrazole-Based Analogs of Combretastatin A4” (J Med Chem, 2016).
Calls of active or inactive are those of the source. No cut-off for these calls is given here.

Key:
HUVEC [1] = experiment: Disruption of interphase microtubule in HUVEC assessed as change in cell shape and morphology at 250 nM preincubated for 30 mins followed by compound washout measured after 60 mins by DAPI staining-based immunofluorescence assay; settings: Homo sapiens
Method in brief: (§1)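 HUVECs on fibronectin-coated chamber slides were exposed to 250 nM drug or vehicle for 30 min at 37 °C. Cells were washed four times with serum-containing medium, incubated 30 min, washed again and incubated a further 30 min (60 min recovery). They were then fixed in 3.7% formalin, permeabilized with 0.1% Triton X-100, and stained for β-tubulin, F-actin (phalloidin) and DAPI.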

SW1222 = experiment: Induction of necrosis in human SW1222 cells xenografted in SCID mouse at 0.227 mmol/kg administered as single dose measured after 24 hrs by hematoxylin/eosin staining-based microscopic method; type: functional, cell-based
Method in brief: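 SW1222 cells (5 × 10^6) injected s.c. into the rear dorsum of female SCID mice (8–12 weeks). Tumours treated at about 8 mm mean diameter with a single dose of 0.227 mmol/kg in […]/NaCl, 10 mL/kg. Tumours excised at 24 h. Necrosis scored on 5 µm H&E sections by Chalkley point counting.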

HUVEC [2] = experiment: Disruption of interphase microtubule in HUVEC assessed as formation of actin stress fiber at 250 nM preincubated for 30 mins followed by compound washout measured after 60 mins by DAPI staining-based immunofluorescence assay; type: cell-based; settings: Homo sapiens; method in brief: as §1
HUVEC [3] = experiment: Induction of HUVEC monolayer permeability assessed as increase in passage of FITC-dextran through cell monolayer at 50 nM preincubated for 30 mins followed by compound washout and addition of FITC-dextran for 30 mins by fluorescence assay; type: functional, cell-based; settings: Homo sapiens
Method in brief: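 HUVECs seeded at 5 × 10^4 per fibronectin-coated 3 µm-pore insert and cultured 5 days to a confluent monolayer. Drug 50 nM for 30 min at 37 °C, then replaced with FITC-dextran (0.8 mg/mL) for 30 min. Lower-well fluorescence read at ex 488/em 525 and expressed as % of a cell-free insert. Mean of 3 independent experiments ± SEM.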

HUVEC [4] = experiment: Disruption of interphase microtubule in HUVEC assessed as change in cell shape at 250 nM after 30 mins by DAPI staining-based immunofluorescence assay; settings: Homo sapiens
Method in brief: (§2)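 HUVECs (supplemented medium, 10% FCS final, used up to 5 passages) plated on fibronectin-coated chamber slides at 2.5 × 10^4 or 5 × 10^4 cells/well. Treated with drug (dilutions in EBM from 20 mM DMSO stock) or vehicle for 30 min. Then fixed in 3.7% formalin, permeabilized in 0.1% Triton X-100, and stained for β-tubulin (antibody), F-actin (phalloidin) and nuclei (DAPI).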

HUVEC [5] = experiment: Disruption of interphase microtubule in HUVEC assessed as change in cell morphology at 250 nM after 30 mins by DAPI staining-based immunofluorescence assay; settings: Homo sapiens; method in brief: as §2
HUVEC [6] = experiment: Activation of ROCK in HUVEC assessed as phosphorylation of myosin light chain at 50 to 500 nM after 15 mins by Western blot method; type: cell-based; settings: Homo sapiens
Method in brief: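 HUVECs seeded on gelatin at 5 × 10^4 cells/well and grown 7 days without medium change. Drugs diluted in EBM from 20 mM DMSO stock and applied 15 min. Proteins extracted in LDS buffer. Western blot for dually phosphorylated MLC, with actin reprobe for loading. Band intensity given as fold-change over vehicle. Mean of 3-4 independent experiments ± SEM.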

[7] = Toxicity in SCID mouse; type: organism-based; settings: in vivo
HUVEC [8] = experiment: Growth inhibition of HUVEC after 72 hrs by crystal violet staining-based assay; type: functional; settings: Homo sapiens
Method in brief: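 HUVECs at 5 × 10^3/well on gelatin-coated plates were allowed to adhere for 24 h, then given a drug concentration series in EBM (≥8 wells per concentration) for 72 h at 37 °C. Cells were fixed in 3.7% formalin and stained with 1% crystal violet, which was solubilized in 10% acetic acid and read at A590 with background correction. % growth inhibition from ≥3 independent experiments was plotted against log concentration to give GI50.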

HUVEC [9] = experiment: Disruption of interphase microtubule in HUVEC assessed as formation of actin stress fiber at 1 uM after 90 mins by phalloidin/DAPI staining-based immunofluorescence assay; type: cell-based; settings: Homo sapiens
Method in brief: (§3)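 HUVECs seeded on fibronectin-coated chamber slides. Drug diluted in EBM from 20 mM DMSO stock. Exposure 250 nM for 30 min or 1 µM for 90 min. Fixed in 3.7% formalin and permeabilised in 0.1% Triton X-100. Stained for β-tubulin by antibody, F-actin by phalloidin and nuclei by DAPI, then imaged by immunofluorescence.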

HUVEC [10] = experiment: Disruption of interphase microtubule in HUVEC assessed as change in cell morphology at 1 uM after 90 mins by DAPI staining-based immunofluorescence assay; settings: Homo sapiens; method in brief: as §3
HUVEC [11] = experiment: Disruption of interphase microtubule in HUVEC assessed as formation of actin stress fiber at 250 nM after 30 mins by phalloidin/DAPI staining-based immunofluorescence assay; type: cell-based; settings: Homo sapiens; method in brief: as §3

For `COc1ccc(-c2[nH]ncc2-c2cc(OC)c(OC)c(OC)c2)cc1O`, the Activity (HUVEC [1]) was “Active”, the Activity (SW1222) was “Active” and the Activity (HUVEC [2]) was “Active”. The Activity (HUVEC [3]) was “Active”, the Activity (HUVEC [4]) was “Active” and the Activity (HUVEC [5]) was “Active”. The Activity (HUVEC [6]) was “Active”, the MTD [7] was greater than 162 mg/kg and the GI50 (HUVEC [8]) was 7 nM.

With `COc1ccc(-c2cn(Cc3ccccc3)nc2-c2cc(OC)c(OC)c(OC)c2)cc1O` the GI50 (HUVEC [8]) was greater than 5000 nM.

For `COc1cc2c(c(OC)c1OC)-c1ccc(OC)c(=O)cc1[C@@H](NC(C)=O)CC2` [COLCHICINE], the Activity (HUVEC [9]) was “Active”, the Activity (HUVEC [10]) was “Active” and the GI50 (HUVEC [8]) was 25 nM.

Compound `COc1ccc(-c2cnn(Cc3ccccc3)c2-c2cc(OC)c(OC)c(OC)c2)cc1O` has a GI50 (HUVEC [8]) greater than 2500 nM.

Work on `COc1ccc(-c2c(-c3cc(OC)c(OC)c(OC)c3)cnn2Cc2ccccc2)cc1O` yielded a GI50 (HUVEC [8]) greater than 750 nM.

Compound `COc1ccc(-c2cn(C)nc2-c2cc(OC)c(OC)c(OC)c2)cc1O` has a GI50 (HUVEC [8]) greater than 5000 nM.

Compound `COc1ccc(-c2cnn(C)c2-c2cc(OC)c(OC)c(OC)c2)cc1O` has a GI50 (HUVEC [8]) of 68 nM.

Compound `COc1ccc(-c2cn[nH]c2-c2cc(OC)c(OC)c(OC)c2)cc1O` has a GI50 (HUVEC [8]) greater than 5000 nM.

`COc1ccc(-n2nccc2-c2cc(OC)c(OC)c(OC)c2)cc1O` showed a GI50 (HUVEC [8]) greater than 750 nM.

In the case of `COc1ccc(-c2nn(C)cc2-c2cc(OC)c(OC)c(OC)c2)cc1O`, the GI50 (HUVEC [8]) is reported as 256 nM.

For `COc1ccc(-c2nn(Cc3ccccc3)cc2-c2cc(OC)c(OC)c(OC)c2)cc1O`, the GI50 (HUVEC [8]) was greater than 2000 nM.

With `COc1ccc(-c2c(-c3cc(OC)c(OC)c(OC)c3)cnn2C)cc1O` the GI50 (HUVEC [8]) was 118 nM.

With `COc1ccc(/C=C\c2cc(OC)c(OC)c(OC)c2)cc1OP(=O)(O)O` [FOSBRETABULIN DISODIUM] the Activity (SW1222) was “Active”, the Activity (HUVEC [3]) was “Active” and the Activity (HUVEC [5]) was “Active”. The Activity (HUVEC [6]) was “Active”, the Activity (HUVEC [11]) was “Active” and the GI50 (HUVEC [8]) was 8 nM.

For `COc1ccc(-c2ccnn2-c2cc(OC)c(OC)c(OC)c2)cc1O`, the Activity (HUVEC [4]) was “Active”, the Activity (HUVEC [5]) was “Active” and the GI50 (HUVEC [8]) was 28 nM.
